Data on 23 compounds can be found in ChEMBL document CHEMBL4385610, “Selective Inhibition of Histone Deacetylase 10: Hydrogen Bonding to the Gatekeeper Residue is Implicated” (J Med Chem, 2019).

One test deals with T1, Histone deacetylase 8 (Homo sapiens, UniProt Q9BY41).
T1 sequence (Q9BY41 whole entry): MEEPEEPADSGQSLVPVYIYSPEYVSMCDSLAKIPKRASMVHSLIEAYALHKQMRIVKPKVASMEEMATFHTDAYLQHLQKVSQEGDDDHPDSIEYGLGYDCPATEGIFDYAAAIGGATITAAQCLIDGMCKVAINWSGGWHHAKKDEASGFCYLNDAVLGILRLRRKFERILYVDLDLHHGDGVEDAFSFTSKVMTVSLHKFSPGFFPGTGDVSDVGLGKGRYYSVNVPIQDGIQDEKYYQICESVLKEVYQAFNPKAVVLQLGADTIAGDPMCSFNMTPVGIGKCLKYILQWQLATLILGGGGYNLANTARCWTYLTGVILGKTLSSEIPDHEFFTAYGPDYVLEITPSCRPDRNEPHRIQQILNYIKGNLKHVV
The test is described as follows: Inhibition of recombinant human full length C-terminal His-tagged HDAC8 expressed in baculovirus infected insect cells measured after 40 mins by HDAC-Glo1/2 luminescent assay.

A further test concerns the target Histone deacetylase 1 (Homo sapiens, UniProt Q13547). The test is described as follows: Inhibition of recombinant full-length C-terminal FLAG-fused/His-tagged human HDAC1 expressed in baculovirus infected Sf9 insect cells measured after 40 mins by HDAC-Glo1/2 luminescent assay.
In test [1] the target is T2, Polyamine deacetylase HDAC10 (Homo sapiens, UniProt Q969S8).
T2 sequence (Q969S8 whole entry): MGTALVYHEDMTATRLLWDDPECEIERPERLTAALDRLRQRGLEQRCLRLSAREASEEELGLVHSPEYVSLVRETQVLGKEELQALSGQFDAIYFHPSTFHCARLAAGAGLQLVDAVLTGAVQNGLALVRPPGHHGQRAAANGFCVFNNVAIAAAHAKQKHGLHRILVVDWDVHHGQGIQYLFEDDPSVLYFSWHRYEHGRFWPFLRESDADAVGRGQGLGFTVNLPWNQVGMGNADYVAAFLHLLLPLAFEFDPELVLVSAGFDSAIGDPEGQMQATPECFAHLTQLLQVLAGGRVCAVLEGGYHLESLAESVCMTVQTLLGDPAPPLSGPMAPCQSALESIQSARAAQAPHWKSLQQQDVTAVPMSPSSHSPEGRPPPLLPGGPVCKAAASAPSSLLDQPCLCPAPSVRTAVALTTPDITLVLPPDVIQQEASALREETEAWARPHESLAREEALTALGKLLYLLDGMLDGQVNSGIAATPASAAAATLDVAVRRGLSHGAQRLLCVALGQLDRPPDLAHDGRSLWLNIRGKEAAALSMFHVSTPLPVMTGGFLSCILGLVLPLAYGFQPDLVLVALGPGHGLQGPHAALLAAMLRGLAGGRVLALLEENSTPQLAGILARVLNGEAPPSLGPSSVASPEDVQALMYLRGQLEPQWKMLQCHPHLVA
Briefly: Inhibition of tubastatin-Alexa647-tracer binding to recombinant GST-tagged HDAC10 (unknown origin) measured after 1 hr by TR-FRET assay. Background: Time-resolved FRET reads energy transfer from a long-lived donor to a nearby acceptor.

A further test has as its target Histone deacetylase 2 (Homo sapiens, UniProt Q92769). The test is described as follows: Inhibition of recombinant full-length C-terminal His-tagged human HDAC2 expressed in baculovirus infected Sf9 insect cells measured after 40 mins by HDAC-Glo1/2 luminescent assay. Format: cell-based.
The target in test [2] is Histone deacetylase 3/Nuclear receptor corepressor 2 (HDAC3/NCoR2) (Homo sapiens, UniProt O15379). The test is described as follows: Inhibition of human recombinant full length C-terminal His-tagged HDAC3 (1 to 428 residues)/N-terminal GST-tagged NCOR2 (395 to 489 residues) expressed in baculovirus infected insect cells measured after 40 mins by HDAC-Glo1/2 luminescent assay.
Histone deacetylase 3/Nuclear receptor corepressor 2 (HDAC3/NCoR2), sequence (O15379 whole entry, the tested form may be a part): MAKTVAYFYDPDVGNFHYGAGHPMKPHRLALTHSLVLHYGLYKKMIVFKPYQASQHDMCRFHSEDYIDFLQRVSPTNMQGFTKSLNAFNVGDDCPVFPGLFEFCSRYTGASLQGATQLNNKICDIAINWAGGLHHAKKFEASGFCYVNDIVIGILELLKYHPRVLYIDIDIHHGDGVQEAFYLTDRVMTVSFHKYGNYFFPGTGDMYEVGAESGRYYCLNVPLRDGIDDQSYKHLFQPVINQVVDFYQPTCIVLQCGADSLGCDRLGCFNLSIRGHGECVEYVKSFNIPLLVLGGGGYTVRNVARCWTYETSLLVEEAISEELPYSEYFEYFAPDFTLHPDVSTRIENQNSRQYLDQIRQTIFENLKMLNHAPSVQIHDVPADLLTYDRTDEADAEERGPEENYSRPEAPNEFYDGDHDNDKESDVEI
Histone deacetylase 3/Nuclear receptor corepressor 2 (HDAC3/NCoR2), sequence (Q9Y618 whole entry, further chain, the tested form may be a part): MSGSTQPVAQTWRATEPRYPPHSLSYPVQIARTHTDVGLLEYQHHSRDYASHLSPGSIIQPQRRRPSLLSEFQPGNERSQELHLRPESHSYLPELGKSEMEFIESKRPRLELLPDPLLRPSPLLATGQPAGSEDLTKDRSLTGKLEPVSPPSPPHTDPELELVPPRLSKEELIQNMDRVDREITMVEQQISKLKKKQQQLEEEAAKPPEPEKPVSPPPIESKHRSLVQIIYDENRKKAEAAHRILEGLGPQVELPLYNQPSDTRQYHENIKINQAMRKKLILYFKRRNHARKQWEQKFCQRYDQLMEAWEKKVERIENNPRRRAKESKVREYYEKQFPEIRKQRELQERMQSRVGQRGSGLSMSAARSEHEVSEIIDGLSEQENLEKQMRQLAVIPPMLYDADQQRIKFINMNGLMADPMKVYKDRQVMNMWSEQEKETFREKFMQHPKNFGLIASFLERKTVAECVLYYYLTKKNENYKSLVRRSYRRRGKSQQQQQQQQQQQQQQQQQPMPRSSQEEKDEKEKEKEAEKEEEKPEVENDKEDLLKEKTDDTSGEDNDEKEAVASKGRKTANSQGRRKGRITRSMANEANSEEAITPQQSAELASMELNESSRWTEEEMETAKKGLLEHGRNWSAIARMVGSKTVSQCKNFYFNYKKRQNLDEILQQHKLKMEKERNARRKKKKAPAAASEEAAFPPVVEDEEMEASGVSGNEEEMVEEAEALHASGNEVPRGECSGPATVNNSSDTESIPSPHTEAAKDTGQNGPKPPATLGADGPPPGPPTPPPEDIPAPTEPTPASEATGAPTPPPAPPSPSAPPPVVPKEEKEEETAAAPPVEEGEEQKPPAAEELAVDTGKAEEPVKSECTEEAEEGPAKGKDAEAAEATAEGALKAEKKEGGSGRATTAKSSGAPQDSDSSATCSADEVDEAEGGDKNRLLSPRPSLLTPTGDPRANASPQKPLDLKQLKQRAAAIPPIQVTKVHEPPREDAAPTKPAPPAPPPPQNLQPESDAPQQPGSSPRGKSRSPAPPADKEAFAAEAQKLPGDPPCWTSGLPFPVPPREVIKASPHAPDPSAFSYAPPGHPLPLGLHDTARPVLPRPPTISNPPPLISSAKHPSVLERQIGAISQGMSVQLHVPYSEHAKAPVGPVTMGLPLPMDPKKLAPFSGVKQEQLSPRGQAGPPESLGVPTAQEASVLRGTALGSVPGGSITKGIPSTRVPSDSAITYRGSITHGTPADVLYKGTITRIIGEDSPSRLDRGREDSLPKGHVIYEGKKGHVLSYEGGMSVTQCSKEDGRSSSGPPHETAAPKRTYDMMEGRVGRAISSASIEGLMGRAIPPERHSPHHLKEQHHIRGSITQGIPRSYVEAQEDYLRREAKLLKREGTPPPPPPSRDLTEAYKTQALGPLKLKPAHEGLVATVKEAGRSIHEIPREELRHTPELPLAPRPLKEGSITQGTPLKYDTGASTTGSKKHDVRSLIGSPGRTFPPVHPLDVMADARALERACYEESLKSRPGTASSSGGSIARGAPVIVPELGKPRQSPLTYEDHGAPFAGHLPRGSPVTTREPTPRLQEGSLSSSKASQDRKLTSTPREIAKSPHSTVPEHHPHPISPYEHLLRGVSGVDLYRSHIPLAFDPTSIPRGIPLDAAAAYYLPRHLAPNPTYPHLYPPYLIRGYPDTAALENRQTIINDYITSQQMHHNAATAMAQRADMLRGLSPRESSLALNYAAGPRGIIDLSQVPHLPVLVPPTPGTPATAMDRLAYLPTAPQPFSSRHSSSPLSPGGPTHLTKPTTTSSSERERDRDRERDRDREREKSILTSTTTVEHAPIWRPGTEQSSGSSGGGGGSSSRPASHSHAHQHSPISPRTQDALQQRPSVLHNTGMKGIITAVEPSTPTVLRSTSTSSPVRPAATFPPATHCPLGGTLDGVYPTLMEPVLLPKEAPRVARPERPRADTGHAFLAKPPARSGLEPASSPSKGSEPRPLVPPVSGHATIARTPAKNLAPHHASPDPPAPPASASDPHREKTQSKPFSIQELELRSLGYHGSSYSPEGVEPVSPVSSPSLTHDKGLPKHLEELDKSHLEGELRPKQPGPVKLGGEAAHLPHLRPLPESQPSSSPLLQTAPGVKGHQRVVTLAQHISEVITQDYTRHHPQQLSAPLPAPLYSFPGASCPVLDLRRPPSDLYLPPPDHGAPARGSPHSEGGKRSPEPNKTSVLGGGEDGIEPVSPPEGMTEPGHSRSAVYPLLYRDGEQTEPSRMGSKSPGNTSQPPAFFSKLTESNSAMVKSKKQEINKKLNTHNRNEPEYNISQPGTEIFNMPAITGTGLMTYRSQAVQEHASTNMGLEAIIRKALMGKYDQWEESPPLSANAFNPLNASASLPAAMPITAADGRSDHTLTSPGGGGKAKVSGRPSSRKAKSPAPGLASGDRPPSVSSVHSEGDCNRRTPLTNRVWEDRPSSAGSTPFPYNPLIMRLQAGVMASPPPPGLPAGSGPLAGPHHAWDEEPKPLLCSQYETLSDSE

For test [3], the target named is T3, Protein deacetylase HDAC6 (Homo sapiens, UniProt Q9UBN7).
T3 sequence (Q9UBN7 whole entry): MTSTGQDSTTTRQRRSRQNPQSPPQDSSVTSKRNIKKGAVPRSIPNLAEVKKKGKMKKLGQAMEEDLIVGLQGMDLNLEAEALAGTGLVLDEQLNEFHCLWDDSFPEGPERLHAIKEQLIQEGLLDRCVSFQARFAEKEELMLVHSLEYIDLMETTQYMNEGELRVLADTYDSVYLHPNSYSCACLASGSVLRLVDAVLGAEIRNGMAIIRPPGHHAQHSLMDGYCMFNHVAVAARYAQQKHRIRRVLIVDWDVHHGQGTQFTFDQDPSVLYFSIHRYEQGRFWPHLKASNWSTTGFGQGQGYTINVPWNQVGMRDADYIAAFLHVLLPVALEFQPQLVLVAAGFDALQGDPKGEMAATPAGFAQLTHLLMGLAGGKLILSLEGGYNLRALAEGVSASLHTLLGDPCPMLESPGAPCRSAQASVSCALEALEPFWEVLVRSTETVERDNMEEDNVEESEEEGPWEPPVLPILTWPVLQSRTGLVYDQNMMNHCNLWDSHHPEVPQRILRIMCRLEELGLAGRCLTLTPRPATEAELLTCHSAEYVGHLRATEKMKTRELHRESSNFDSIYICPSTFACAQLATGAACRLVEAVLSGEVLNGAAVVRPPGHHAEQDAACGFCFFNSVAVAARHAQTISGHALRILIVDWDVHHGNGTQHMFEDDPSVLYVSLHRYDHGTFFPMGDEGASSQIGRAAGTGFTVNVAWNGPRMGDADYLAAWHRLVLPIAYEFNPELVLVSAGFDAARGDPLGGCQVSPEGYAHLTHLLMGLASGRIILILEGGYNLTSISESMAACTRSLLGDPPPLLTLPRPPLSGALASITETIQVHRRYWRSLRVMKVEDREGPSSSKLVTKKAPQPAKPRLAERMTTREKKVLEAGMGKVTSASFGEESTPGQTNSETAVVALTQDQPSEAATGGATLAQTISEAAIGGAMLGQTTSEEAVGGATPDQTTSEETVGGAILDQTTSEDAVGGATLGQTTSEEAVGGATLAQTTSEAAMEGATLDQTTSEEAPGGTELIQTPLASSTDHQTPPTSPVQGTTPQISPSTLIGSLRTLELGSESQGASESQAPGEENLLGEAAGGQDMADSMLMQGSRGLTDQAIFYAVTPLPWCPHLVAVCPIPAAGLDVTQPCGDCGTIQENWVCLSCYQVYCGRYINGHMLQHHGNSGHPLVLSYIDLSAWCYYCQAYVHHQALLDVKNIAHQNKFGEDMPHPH
Briefly: Inhibition of dye-labeled tracer binding to HDAC6 (unknown origin) transfected in human HeLa cells measured after 2 hrs by nano-luciferase reporter gene-based BRET assay. The class given is cell-based. The method in brief: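 Live-cell target engagement by BRET: cells overexpressing nano-luciferase-tagged HDAC6 or HDAC10 are given a dye-labelled tracer and the nano-luciferase substrate, and a competing binder disrupts BRET. pIC50 comes from pooled data of two biological replicates, each run in triplicate. The selectivity fold is taken from the HDAC10 and HDAC6 BRET values.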
(In general: In a reporter assay the amount or activity of a reporter protein is the signal.)

Test [4] addresses T2, Polyamine deacetylase HDAC10. The test is described as follows: Inhibition of dye-labeled tracer binding to HDAC10 (unknown origin) transfected in human HeLa cells measured after 2 hrs by nano-luciferase reporter gene-based BRET assay. The class given is cell-based.
Test [5] concerns the target T4, Protein deacetylase HDAC6 (Homo sapiens) (UniProt Q9UBN7).
T4 sequence (whole entry): T3 sequence (Q9UBN7 whole entry)
The test is described as follows: Inhibition of HDAC6 in human BE(2)-C cells assessed as increase in tubulin acetylation at 10 uM measured after 24 hrs by Western blot analysis. The class given is cell-based. In a few lines: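 In the neuroblastoma BE(2)-C line, HDAC6 inhibition is read as tubulin acetylation by Western blot, comparing acetylated tubulin with total tubulin.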

Usually IC50 stands for the point on the concentration scale where inhibition reaches its midpoint.

Active and inactive are the calls of the source. The rule behind the calls is not given here. A value given as a limit tells only on which side of the number the result lay.

Histone deacetylase 1, sequence (Q13547 whole entry, the tested form may be a part): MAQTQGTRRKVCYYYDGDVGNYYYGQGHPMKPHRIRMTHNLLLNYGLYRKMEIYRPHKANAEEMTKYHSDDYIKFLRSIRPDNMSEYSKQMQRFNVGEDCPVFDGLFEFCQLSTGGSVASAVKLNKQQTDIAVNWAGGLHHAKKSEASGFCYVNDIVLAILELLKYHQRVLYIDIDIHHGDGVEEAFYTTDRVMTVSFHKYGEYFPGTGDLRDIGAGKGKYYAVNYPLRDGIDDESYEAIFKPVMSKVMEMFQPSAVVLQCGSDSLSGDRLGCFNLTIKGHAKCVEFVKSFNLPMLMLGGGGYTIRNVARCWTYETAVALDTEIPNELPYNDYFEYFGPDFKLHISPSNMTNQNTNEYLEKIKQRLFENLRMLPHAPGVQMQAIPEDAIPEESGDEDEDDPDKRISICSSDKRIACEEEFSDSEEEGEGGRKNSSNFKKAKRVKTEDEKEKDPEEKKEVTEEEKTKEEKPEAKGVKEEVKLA
Histone deacetylase 2, sequence (Q92769 whole entry, the tested form may be a part): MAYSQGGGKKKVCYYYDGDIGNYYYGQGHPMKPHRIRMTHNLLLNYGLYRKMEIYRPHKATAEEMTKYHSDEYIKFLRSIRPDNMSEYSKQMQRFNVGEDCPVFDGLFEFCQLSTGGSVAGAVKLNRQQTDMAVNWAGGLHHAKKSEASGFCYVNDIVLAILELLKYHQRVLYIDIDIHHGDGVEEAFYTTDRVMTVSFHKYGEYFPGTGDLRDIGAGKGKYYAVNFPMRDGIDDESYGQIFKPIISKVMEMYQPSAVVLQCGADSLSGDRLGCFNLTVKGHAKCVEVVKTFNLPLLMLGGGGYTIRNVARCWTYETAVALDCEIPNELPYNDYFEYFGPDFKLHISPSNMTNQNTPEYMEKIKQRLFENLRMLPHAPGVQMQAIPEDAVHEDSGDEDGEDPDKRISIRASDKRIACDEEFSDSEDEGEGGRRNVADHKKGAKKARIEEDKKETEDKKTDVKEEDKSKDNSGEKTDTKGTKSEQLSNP

As to `Cn1cncc1-c1cn(Cc2ccc(C(=O)NO)cc2)c2ccccc12`, the half-inhibitory concentration (IC50) was 398 nM at Histone deacetylase 8; 631 nM on Histone deacetylase 1; 25.1 nM in test [1]; 3.16 µM on Histone deacetylase 2; 501 nM in test [2]; 79.4 nM in test [3]. For the same compound, in test [4], the IC50 was 50.1 nM.

Turning to `O=C(NO)c1ccc(Cn2c3ccccc3c3ccccc32)cc1`, the IC50 in test [1] was 2000 nM; in test [3], 39.8 nM; in test [4] it was 3980 nM.

As for `O=C(NO)c1ccc(Cn2ccc3ccccc32)cc1`, the results for the IC50 in test [1], in test [3] and in test [4] were 63.1 nM, 63.1 nM and 158 nM, respectively.

Turning to `Cn1cc(CNCC2CCN(c3ncc(C(=O)NO)cn3)CC2)c2ccccc21` [QUISINOSTAT], the IC50 in test [1] is 10 nM; in test [4] it was 39.8 nM.

For `CN(C)Cc1nn(Cc2ccc(C(=O)NO)cc2)c2ccccc12`, the concentration for half-maximal inhibition (IC50) at Histone deacetylase 8 was 794 nM; at Histone deacetylase 1 it was 1260 nM; in test [1], 20 nM; at Histone deacetylase 2 it was 7.94 µM; in test [2], 794 nM; in test [3] it was 126 nM.

For the compound `COCCc1cn(Cc2ccc(C(=O)NO)cc2)c2ccccc12`, the IC50 in test [1] is 126 nM; in test [3], 63.1 nM; in test [4], 200 nM.

`O=C(NO)c1ccc(Cn2cc(CN3CCCC3)c3ccccc32)cc1`: the IC50 on Histone deacetylase 8 is 316 nM; at Histone deacetylase 1, 794 nM; in test [1] it was 3.98 nM; on Histone deacetylase 2 it was 6.31 µM; in test [2], 398 nM; in test [3] it was 158 nM. In test [4], this compound showed an IC50 of 3.98 nM.

Regarding `CC(=O)N1CCc2c(c3ccccc3n2Cc2ccc(C(=O)NO)cc2)C1`, the figures for the half-maximal inhibitory concentration (IC50) in test [1], in test [3] and in test [4] were 501 nM, 79.4 nM and 2000 nM, respectively.

As for `O=C(NO)c1ccc(Cn2cc(CCO)c3ccccc32)cc1`, the IC50 in test [1] is 79.4 nM; in test [3], 31.6 nM; in test [4], 200 nM.

For `CN(C)CCc1cn(Cc2ccc(C(=O)NO)cc2)c2ccccc12`, the results for the concentration for half-maximal inhibition (IC50) in test [1] and in test [4] were 20 nM and 25.1 nM, respectively.

Take `CN1CCc2c(n(Cc3ccc(C(=O)NO)cc3)c3ccccc23)C1`: the concentration for half-maximal inhibition (IC50) at Histone deacetylase 8 is 3980 nM; on Histone deacetylase 1 it was 3160 nM; in test [1], 200 nM; on Histone deacetylase 2, 25.1 µM; in test [2], 3980 nM; in test [3], 63.1 nM. In test [4], this compound had an IC50 of 158 nM.

In the case of `O=C(NO)c1ccc(Cn2c3c(c4ccccc42)CSCC3)cc1`, the values for the IC50 in test [1], in test [3] and in test [4] were 316 nM, 126 nM and 398 nM, respectively.

In the case of `O=C(CCCCCCNC(=O)c1cnc(N(c2ccccc2)c2ccccc2)nc1)NO` [RICOLINOSTAT], the values for the IC50 in test [1] and in test [4] were 126 nM and 1580 nM, respectively.

For the compound `C#Cc1cccc(Nc2ncnc3cc(OC)c(OCCCCCCC(=O)NO)cc23)c1` [CUDC-101], the IC50 in test [1] was 126 nM; in test [4] it was 398 nM.

Regarding `Cc1c(C)n(Cc2ccc(C(=O)NO)cc2)c2ccccc12`, the half-maximal inhibitory concentration (IC50) on Histone deacetylase 8 was 1580 nM; at Histone deacetylase 1 it was 2510 nM; in test [1], 316 nM; on Histone deacetylase 2, 12.6 µM; in test [2] it was 3160 nM; in test [3] it was 31.6 nM. In addition, the IC50 in test [4] was 631 nM.

Turning to `O=C(NO)c1ccc(Cn2c3c(c4ccccc42)CCCC3)cc1`, the half-inhibitory concentration (IC50) in test [1] was 1000 nM; in test [3] it was 63.1 nM; in test [4] it was 2510 nM.

Consider `CC(C)(C)OC(=O)Nc1ccc(-c2cc(C(=O)NCCCCCCC(=O)NO)no2)cc1`, for which the concentration for half-maximal inhibition (IC50) in test [1] was 316 nM; in test [4] it was 794 nM.

`O=C(NO)c1ccc(Cn2c3c(c4ccccc42)COCC3)cc1`: the IC50 is 794 nM at Histone deacetylase 8; 1580 nM at Histone deacetylase 1; 631 nM in test [1]; 7.94 µM at Histone deacetylase 2; 1260 nM in test [2]; 20 nM in test [3]. The IC50 in test [4] was 1000 nM.

Consider `CC(C)(C)c1cc2ccccc2n1Cc1ccc(C(=O)NO)cc1`, for which the results for the IC50 in test [1], in test [3] and in test [4] were 5010 nM, 2000 nM and above 39800 nM, respectively. Also, the inhibition result in test [5] is “Active”.

For `CN(C)Cc1cn(Cc2ccc(C(=O)NO)cc2)c2ccccc12`, the half-inhibitory concentration (IC50) on Histone deacetylase 8 is 398 nM; on Histone deacetylase 1 it was 1000 nM; in test [1], 5.01 nM; on Histone deacetylase 2, 6.31 µM; in test [2], 631 nM; in test [3], 158 nM. For the same compound, the IC50 in test [4] was 3.98 nM.

For the compound `O=C(NO)c1ccc(CC(=O)N(CCO)c2ccccc2)cc1`, the figures for the half-maximal inhibitory concentration (IC50) in test [1] and in test [4] were 79.4 nM and 316 nM, respectively.

With `CC(C)(C)OC(=O)NCc1cn(Cc2ccc(C(=O)NO)cc2)c2ccccc12`, the half-maximal inhibitory concentration (IC50) is 158 nM in test [1], 79.4 nM in test [3] and 251 nM in test [4].

Take `CN1CCCC1c1cn(Cc2ccc(C(=O)NO)cc2)c2ccccc12` (racemic): the concentration for half-maximal inhibition (IC50) at Histone deacetylase 8 was 398 nM; at Histone deacetylase 1 it was 316 nM; in test [1], 5.01 nM; on Histone deacetylase 2, 2 µM; in test [2], 158 nM; in test [3], 126 nM. For the same compound, the concentration for half-maximal inhibition (IC50) in test [4] is 5.01 nM.
